Assay [1] deals with T1, Growth factor receptor-bound protein 2 (Homo sapiens, UniProt P62993). The experiment in a line: Binding affinity to GST-tagged Grb2 SH3C domain (unknown origin) using biotinylated Gab2b peptide as substrate at 5 mM by SDS-PAGE analysis. In short, it runs like this: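 Purified GST–Grb2 SH3C (10 µg/sample) was pre-incubated with compound at 5 mM, in duplicate, for 2 h at 4 °C. Streptavidin beads carrying biotinylated Gab2b peptide were then added for 30 min. After PBS-T washes, bound protein was resolved by SDS-PAGE, Coomassie-stained and scored by densitometry relative to the no-inhibitor control (100%).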
Target sequence in this assay (P62993 whole entry, looked up, the tested form may be a part): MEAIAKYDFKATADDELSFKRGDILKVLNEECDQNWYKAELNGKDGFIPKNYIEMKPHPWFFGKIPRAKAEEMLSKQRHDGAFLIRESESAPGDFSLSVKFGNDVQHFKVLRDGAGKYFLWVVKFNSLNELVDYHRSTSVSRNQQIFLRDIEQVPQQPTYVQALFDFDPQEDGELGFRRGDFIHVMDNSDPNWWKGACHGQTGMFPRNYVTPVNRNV

The target of assay [2] is T1, Growth factor receptor-bound protein 2. The experiment in a line: Binding affinity to wild type human Grb2 SH3C domain at > 200 uM by SPR assay. (In general: Surface plasmon resonance follows binding to a sensor surface in real time, without labels.)
Target sequence in this assay (P62993 whole entry, looked up, the tested form may be a part): as above
The target is the same in assay [3]. The experiment in a line: Binding affinity to wild type human Grb2 SH3C domain at 50 to 100 uM by SPR assay. The procedure, abridged:
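Untagged Grb2 SH3C was amine-coupled to a CM5 chip at about 1500 RU. Compounds at 50 and 100 µM in HBS-N (10 mM Hepes pH 7.4, 150 mM NaCl) with 5% DMSO and 0.01% Tween 20 were injected for 120 s at 40 µL/min and 25 °C. Responses were double-referenced. Binders were defined by a response of at least 5 RU at 100 µM, derived from a KD cutoff of ≤1 mM.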
Target sequence in this assay (P62993 whole entry, looked up, the tested form may be a part): as above

For assay [4] the target is unchanged. In words: Inhibition of GST-tagged Grb2 SH3C domain (unknown origin)-Gab2 interaction up to 20 mM incubated 2 hrs prior to biotinylated Gab2b peptide addition measured after 30 mins by SDS-PAGE analysis. In short, it runs like this:
(§1)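 Concentration-response format of the bead pull-down. GST–Grb2 SH3C (10 µg) was pre-incubated 2 h at 4 °C with increasing compound concentrations in Tris pH 7.5 buffer containing 5% DMSO. Biotin-Gab2b peptide–streptavidin beads were added for 30 min. Bound protein was measured by SDS-PAGE/Coomassie densitometry, normalized to the no-inhibitor sample, and fitted to a sigmoidal inhibition model by nonlinear regression. Gels represent 4–6 repeats.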
Target sequence in this assay (P62993 whole entry, looked up, the tested form may be a part): as above

Assay [5] shares this target. In words: Competitive inhibition of GST-tagged Grb2 SH3C domain (unknown origin)-Gab2 interaction incubated 2 hrs prior to biotinylated Gab2b peptide addition measured after 30 mins by SDS-PAGE analysis. In short, it runs like this:
as §1
Target sequence in this assay (P62993 whole entry, the tested form may be a part): as the sequence (P62993 whole entry, looked up, the tested form may be a part) above

Assay [6] shares this target. The experiment in a line: Binding affinity to Grb2 SH3C domain (unknown origin) at 1 mM by isothermal titration calorimetry. The procedure, abridged:
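ITC at 25 °C used 20 µM purified Grb2 SH3C in the cell, in 50 mM Hepes pH 7.5, 50 mM NaCl, 0.5% DMSO. Compound at 1 mM in the same buffer was titrated in: one 4 µL injection followed by 18 injections of 15 µL.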
Target sequence in this assay (P62993 whole entry, looked up, the tested form may be a part): as above

Drawing on ChEMBL document CHEMBL2396552, “Novel inhibitors of a Grb2 SH3C domain interaction identified by a virtual screen” (Bioorg Med Chem, 2013), this text covers Activity, inhibition and IC50 for 34 molecules.

Calls of active or inactive are those of the source.

For `CN1CC(=O)N=C(N)N=C1N`, the outcome in assay [1] was inactive.
On the same count and under the same terms, to `C/C(=N\NC(=N)N)c1cnc(C)nc1C` belongs “inactive”.
With `CC1(C)N=C(N)N=C(N)N1c1cccc(OCC#N)c1`, the outcome in assay [2] and in assay [3] was Active. In assay [1], the Activity was more than 20%. Also, in assay [4], the inhibition result was “Active”.
In the case of `NCCN1CCN=C1C1=NCCN1CCN`, the outcome in assay [1] was inactive.
In the case of `CC1(C)N=C(N)N=C(N)N1c1cc(C(F)(F)F)cc(C(F)(F)F)c1`, the outcome in assay [1] was inactive.
As to `Nc1nc(N)n(Cc2ccc3c(c2)OCO3)n1`, the outcome in assay [1] was inactive.
On to `CC1(C)N=C(N)N=C(N)N1c1cccc(/C=C/C=C/c2cccc([N+](=O)[O-])c2)c1`, for which, in assay [5], the IC50 (usually the concentration that inhibits the measured activity by half) is 0.32 mM. Also, the outcome in assay [2] and in assay [3] was Active. The result in assay [6] was inactive. In addition, the Activity in assay [1] is more than 20%.
On to `N=C(NC1CCC(C2CCC(N)CC2)CC1)C(=N)NC1CCC(C2CCC(N)CC2)CC1` (configuration not stated), for which the result in assay [3] was Active. The Activity in assay [1] is more than 20%.
Consider `NC[C@@H]1[C@@H](CN)[C@H]2C=C[C@@H]1CC2`, for which, in assay [1], the Activity is more than 20%.
Turning to `NC1=NS(=O)(=O)Nc2nn(-c3ccccc3)nc21`, in assay [1], the result was inactive.
For the molecule `CC(CC(=N)N)NC(=O)C1CCC(N)=N1` (configuration not stated), the outcome in assay [1] was inactive.
Consider `Nc1n[nH]c2cc(O)[nH]c(=O)c12`, for which, in assay [1], the Activity is more than 20%.
Same read-out and setting: to `NC=C1C(=O)NC(=O)NC1=O` belongs “inactive”.
As for `NC1CCC(NC2CCC(N)CC2)CC1` (configuration not stated), the result in assay [3] was Active. The same molecule yielded an Activity in assay [1] of more than 20%.
Turning to `Nc1n[nH]c(=O)n2ncnc12`, in assay [1], the result was inactive.
As for `CC1(C)N=C(N)N=C(N)N1c1cccc(OCc2cccc(N)c2)c1`, the outcome in assay [3] was Active. Moreover, the result in assay [1] was inactive.
With `CC1(C)N=C(N)N=C(N)N1c1cccc(OCCOc2cccc(N)c2)c1`, the result in assay [3] was Active. In addition, the result in assay [1] was inactive.
Consider `Cc1ccc(O)c(C2CC(=O)NC(N)=N2)c1` (configuration not stated), for which the outcome in assay [3] was Active. In addition, the outcome in assay [1] was inactive.
Regarding `CC1(C)N=C(N)N=C(N)N1c1cccc(CCCCc2cccc(N)c2)c1`, the IC50 in assay [5] amounted to 5.7 mM. In addition, the outcome in assay [2] and in assay [3] was Active. For the same molecule, in assay [6], the outcome was inactive. This molecule also came in with an Activity in assay [1] of more than 20%.
On to `CC1(C)N=C(N)N=C(N)N1c1cccc(CO)c1`, for which, in assay [1], the outcome was inactive.
As for `CN1C[C@@H]2[C@@H](N)N=C(N)N[C@@H]2C1(C)C`, the outcome in assay [1] was inactive.
Still for that read-out and setting: to `Cc1nnc2c3nccnc3c(N)nn12` belongs “inactive”; to `C1CN=C(C2=NCCCN2)NC1`, “inactive”.
With `Cc1ccc(C(/C=C/c2ccccc2)=N/NC(=N)N)cc1`, in assay [3], the outcome was Active. For the same molecule, the Activity in assay [1] is more than 20%.
Take `N=C(NC1=NCCN1)C(=N)NC1=NCCN1`: in assay [1], the outcome was inactive.
The same measure, in the same setting: to `Cn1c(N)nc2nc[nH]c2c1=O` belongs “inactive”; to `Cn1cnc(N)c2ncnc1-2`, “inactive”.
With `Nc1nc(N)c2cnnn2n1`, the outcome in assay [1] was inactive.
As for `CC(=O)c1ccc(/N=N/c2c(N)nc(N)nc2N)cc1`, the result in assay [3] was Active. The molecule also showed an Activity in assay [1] of more than 20%.
Turning to `Nc1nsc2nc3ccccc3cc12`, in assay [1], the result was inactive.
For the molecule `Cn1c(CCNC(=N)CSS(=O)(=O)O)nc2ccccc21`, in assay [1], the result was inactive.
`NC(C(=O)O)C(O)c1c[nH]cn1` (configuration not stated): the result in assay [1] was inactive.
Turning to `Cc1cnc2c(c1)CCCC2C(N)=S` (configuration not stated), the Activity in assay [1] was more than 20%.
The same measure, in the same setting: to `N=C(NCCN)C(=N)NCCN` belongs “inactive”.
